From ChEMBL document CHEMBL3352052, “Bioactive metabolites from Chaetomium aureum: structure elucidation and inhibition of the Hsp90 machine chaperoning activity” (Bioorg Med Chem, 2015) come the findings set out here.

Activity calls are given as the source filed them. The rule behind the calls is not given here.

For one test, the species on record is Oryctolagus cuniculus. Description: Inhibition of Hsp90 chaperoning activity in rabbit reticulocyte lysate assessed as progesterone receptor hormone binding activity by liquid scintillation counting analysis. Summed up: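 Purified PR was bound to PR22 antibody-protein A-sepharose beads and mildly heat-denatured. Then 0.1 μM [3H]-progesterone was added for 3 h on ice, beads washed three times, and bound hormone counted by liquid scintillation.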

Test [1] relates to Hs-578T. Nature of the test: Cytotoxicity against human Hs578T cells assessed as cell survival at 10 to 20 uM after 48 hrs by MTS assay. The class given is functional, cell-based.
Test [2] deals with MDA-MB-231. Nature of the test: Cytotoxicity against human MDA-MB-231 cells assessed as cell survival at 10 to 20 uM after 48 hrs by MTS assay. It counts as functional, cell-based. A general note: Formazan colour is commonly taken as a measure of viable cells.
Test [3] deals with LNCaP. Nature of the test: Cytotoxicity against human LNCAP cells assessed as cell survival at 10 to 20 uM after 48 hrs by MTS assay. The class given is functional, cell-based.
In test [4] the test system is Hs-578T. Description: Cytotoxicity against human Hs578T cells assessed as cell survival at 10 to 20 uM by MTS assay. The class given is functional, cell-based.
The test system of the next test is MCF7. Nature of the test: Cytotoxicity against human MCF7 cells assessed as cell survival at 10 to 20 uM by MTS assay. The class given is functional, cell-based.
The subject of test [5] is MDA-MB-231. Nature of the test: Cytotoxicity against human MDA-MB-231 cells assessed as cell survival at 10 to 20 uM by MTS assay. It counts as functional, cell-based.
A further test concerns MDA-MB-453. Nature of the test: Cytotoxicity against human MDA-MB-453 cells assessed as cell survival at 10 to 20 uM by MTS assay. It counts as functional, cell-based.
In test [6] the test system is LNCaP. Nature of the test: Cytotoxicity against human LNCAP cells assessed as cell survival at 10 to 20 uM by MTS assay. The class given is functional, cell-based.
The subject of a further test is HeLa. Description: Cytotoxicity against human HeLa cells assessed as cell survival at 10 to 20 uM by MTS assay. It counts as functional, cell-based.
Test [7] concerns Hs-578T. Nature of the test: Induction of Hsp70 overexpression in human Hs578T cells at 10 to 20 uM by Western blot analysis. It counts as functional, cell-based. Summed up: (§1)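 Hs578T cells seeded in 6-well plates, treated the next day for 48 h, with medium and drug at the same concentration replaced every 24 h. Cells were harvested at 48 h and lysed, and 10 μg protein lysate was analysed by Western blot with specific antibodies, including rabbit anti-total GR.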
(In general: Immunoblotting shows a protein as a band on a membrane.)

Test [8] has as its system Hs-578T. Description: Induction of glucocorticoid receptor degradation in human Hs578T cells at 10 to 20 uM by Western blot analysis. It counts as functional, cell-based. Summed up: as §1
Test [9] has as its system Hs-578T. Nature of the test: Induction of Hsp40 degradation in human Hs578T cells at 10 to 20 uM by Western blot analysis. It counts as functional, cell-based. Summed up:
as §1

Consider `CC[C@H](C)/C=C(C)/C=C/C1=CC2=C(Cl)C(=O)[C@](C)(O)C(=O)C2=CO1`, for which the inhibition result in the test filed under Oryctolagus cuniculus, in the test with Hs-578T [1], in the test with MDA-MB-231 [2] and with LNCaP [3] was “Active” throughout.

Regarding `C=CCNC1=C2C[C@@H](C)C[C@H](OC)[C@H](O)[C@@H](C)/C=C(\C)[C@H](OC(N)=O)[C@@H](OC)/C=C\C=C(/C)C(=O)NC(=CC1=O)C2=O`, the inhibition entry in the test listed under Oryctolagus cuniculus was “Active”.

On to `CC[C@H](C)/C=C(C)/C=C/C1=CC2=C(Cl)C(=O)[C@](C)(OC(C)=O)C(=O)C2=CO1`, for which, in the test filed under Oryctolagus cuniculus, the inhibition entry was “Active”. Moreover, the outcome in the test on Hs-578T [4], in the test with MCF7, in the test on MDA-MB-231 [5], with MDA-MB-453, with LNCaP [6] and in the test with HeLa was inactive. Moreover, the outcome with Hs-578T [7], in the test with Hs-578T [8] and in the test with Hs-578T [9] was Active.
